MsrA act: bovine methionine sulfoxide reductase A activation; purified bovine MsrA, absorbance read-out; activation, % at 10.6 µM; 0.3% of 360,000 active; in the data active means activation above about 7.5%
MC4R barr agon: agonists of human melanocortin 4 receptor (MC4R) beta-arrestin; P32245; U2OS MC4R beta-arrestin complementation, luminescence; percent of melanotan II response, DMSO zero; activation, % at 8.9 µM; 0.98% of 360,000 active; AID 540308;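 active means activation above a per-plate cutoff, the mean activation of sample wells on that plate plus 3 SD, cut at about 8% in these data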
Target sequence (P32245 whole entry, looked up): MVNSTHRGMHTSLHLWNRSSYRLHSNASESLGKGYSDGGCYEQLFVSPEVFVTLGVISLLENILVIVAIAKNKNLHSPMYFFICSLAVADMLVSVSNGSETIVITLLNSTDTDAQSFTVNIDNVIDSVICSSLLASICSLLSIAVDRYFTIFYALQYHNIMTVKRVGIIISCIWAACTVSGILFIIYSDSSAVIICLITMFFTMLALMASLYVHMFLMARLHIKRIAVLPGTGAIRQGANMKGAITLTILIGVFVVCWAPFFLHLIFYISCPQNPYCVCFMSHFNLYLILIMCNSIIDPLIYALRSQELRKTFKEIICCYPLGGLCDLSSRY
MC4R antag cAMP: human MC4R antagonism in cAMP assay. inhibition, % at 6.5 µM. 0.48% of 360,000 active. P32245. MC4R-expressing cells, MTII-stimulated cAMP, LANCE TR-FRET;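 active means inhibition above its plate's cutoff, the mean of tested wells on that plate plus 3 SD, cut at about 29% in these data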
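system = U2OS cells with stable human MC4R expression | also added = Melanotan II challenge after compound preincubation | dosing = one concentration, 6.5 µM nominal | incubation = compound 30 min, challenge 1 h, detection 1 h | measured by = TR-FRET with Eu-cAMP and labeled anti-cAMP, 671 nm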
MsrA inhibitor: inhibitors of bovine MsrA; inhibition, % at 15.5 µM; 0.75% of 360,000 active; purified bovine MsrA, absorbance read-out
MsrA inh confirm: confirmation of bovine MsrA inhibitors; inhibition, % at 15.5 µM; 41% of 2,300 active; shares compounds with MsrA inhibitor; purified bovine MsrA, absorbance read-out;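 further: coupled to thioredoxin reductase with NADPH and selenocystamine and DMSO as substrate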
Of the large screens only hits and unclear results are named; the others gave an inactive call (follow-up assays come after a bar, where shown). Most compounds without a hit are left out; they make up all but 2.3% or so of the library. Unless noted, no stated cut-off is given here; in the data, active means inhibition above about 4.5%; inactive means the rest.

COc1ccc2c(c1OC)C(=O)OC2C/C(=N\NC(N)=O)c1ccccc1 (stereo unspecified)	none
CCN1/C(=C/C(C)=O)Sc2ccc(OC)cc21	MsrA inhibitor 5.5 | MsrA inh confirm inactive
Cc1cc(N2CCc3ccccc32)n2ncnc2n1	MsrA inhibitor 5.3 | MsrA inh confirm inactive
COc1cc(N)c(Cl)cc1C(=O)NC1CCN(Cc2ccccc2)CC1	none
CC(=O)c1sc(NC(=O)c2cccnc2Cl)nc1C	MsrA inhibitor 5.0 | MsrA inh confirm inactive
NC(=O)c1ccc2nc(NC(=O)c3ccc(N)cc3)sc2c1	MsrA inhibitor 6.3 | MsrA inh confirm inactive
Oc1ccc(/C=N/Nc2ccc(Cl)nn2)cc1O	MsrA inhibitor 4.9 | MsrA inh confirm inactive
CN(CCO)S(=O)(=O)c1ccc2c(c1)C(=NNC(N)=O)c1cc(S(=O)(=O)N(C)CCO)ccc1-2	MsrA inhibitor 4.8 | MsrA inh confirm inactive
CC(C)OCCCN1CN(S(=O)(=O)c2ccccc2)c2nc3ccccc3nc21	none
CN1/C(=C\C=C(C#N)C#N)C(C)(C)c2ccccc21	none
CCS(=O)(=O)N1CCN(c2ccc(S(=O)(=O)N3CCOCC3)cc2)CC1	none
COc1ccc(-c2cc3ccc(OCC(C)=O)cc3oc2=O)cc1	none
CSc1ccc(/C=N/NC(=O)c2ccccc2Cl)cc1	MsrA inhibitor 5.8 | MsrA inh confirm inactive
CCCC(=O)Nc1ccc2c(c1)nc1n2CCN(CCOC)C1	none
C=CCn1c(-c2ccccc2)nc2nc3ccccc3nc21	none
CCN(/N=C/C=C/c1ccccc1)c1cc(=O)n(C)c(=O)[nH]1	MsrA inhibitor 10.6 | MsrA inh confirm 10.7
Cc1ccccc1C(=O)NN1CC(C(=O)OCc2ccc(Cl)c(Cl)c2)CC1=O (stereo unspecified)	none
Cc1cccc(/C=N\Nc2cn[nH]c(=O)c2Cl)c1	MsrA inhibitor 8.1 | MsrA inh confirm 5.0
C[C@H](CO)N1C[C@H](C)[C@@H](CN(C)S(=O)(=O)c2cn(C)cn2)OCc2cn(nn2)CCCC1=O	none
CC(c1ccccc1)N(CC(=O)NC1CCCCC1)S(=O)(=O)c1cccc(C(F)(F)F)c1 (stereo unspecified)	none
CN(C)C(=O)c1cccc(-c2cnc3c(NC=O)cc(-c4cccc(C(F)(F)F)c4)cn23)c1	none
O=C(N/N=C/c1ccnc2ccccc12)c1ccccc1O	MsrA inhibitor 5.6 | MsrA inh confirm inactive
O=C(NNC(=O)C1CC1)c1cc2cc3ccccc3nc2s1	MsrA inhibitor 4.9 | MsrA inh confirm inactive
CCC1(C)Cc2ccccc2-c2nc[nH]c(=O)c21 (stereo unspecified)	none
COc1cc(-c2cnc3c(NC=O)cc(-c4cccnc4)cn23)cc(OC)c1OC	none
COC(=O)c1sc(S(=O)(=O)Nc2ccc(C)c(C)c2)c(C(=O)OC)c1C	MsrA inhibitor 6.1 | MsrA inh confirm 5.7
CCCN(CCC)C(=O)c1c(NC(=O)CC)sc2c1CCCCC2	none
CCCCc1cc(=O)oc2c(CN(C)C)c(O)c(Cl)cc12	MsrA inhibitor 5.0 | MsrA inh confirm inactive
CCOc1cc(C(=O)N(C)CC(=O)Nc2cccc3ccccc23)ccc1OC	none
COc1ccccc1N1CCN(S(=O)(=O)c2cn(C)cn2)CC1	none
COc1ccc(CC(=O)N/N=C/c2ccc(-c3cccc(C(=O)O)c3)o2)cc1OC	MsrA inhibitor 5.1 | MsrA inh confirm inactive
CCOc1cc(/C=N/N=C2/NC(=O)C(CC(=O)O)S2)ccc1OCc1ccccc1Cl (stereo unspecified)	MsrA inhibitor 6.8 | MsrA inh confirm 4.8
O=C(/C=C/c1ccco1)NCC(=O)N/N=C/c1ccc(Cl)cc1	none
Cc1cccc(NC(=O)NC2CC(=O)N(c3ccc4c(c3)OCCO4)C2)n1 (stereo unspecified)	none
Cc1ccnc(N2C(=O)c3cccc4c([N+](=O)[O-])ccc(c34)C2=O)c1	MsrA inhibitor 12 | MsrA inh confirm 8.6
O=C(C1=C(c2ccccc2)C(=O)c2ccccc2C1=O)c1ccccc1	MsrA inhibitor 71.6 | MsrA inh confirm 58.7
C/C(=N\Nc1nnc2c3ccccc3n(C)c2n1)c1ccc(C)o1	MsrA inhibitor 5.6 | MsrA inh confirm inactive
COc1cc([N+](=O)[O-])ccc1NC(=S)NNC(=O)c1ccc2c(c1)OCO2	MsrA inhibitor 4.7 | MsrA inh confirm inactive
COC1=C(c2ccccc2)C(=O)c2ccccc2C1=O	none
CCN(CC)c1ccc(C(=C2C=CC(=[N+](CC)CC)C=C2)c2ccc(N(CC)CC)cc2)cc1	none
COC(=O)c1cc(-c2ccccc2)n[nH]1	none
O=c1oc2c(CN3CCOCC3)c(O)c(Cl)cc2c2c1CCC2	none
Cc1ccc(NC(=O)CCCN2C(=O)c3cccc4cccc(c34)C2=O)cc1	none
O=C1c2ccc3c4c(ccc(c24)C(=O)N1c1cccc(O)c1)C(=O)N(c1cccc(O)c1)C3=O	MsrA inhibitor 9.5 | MsrA inh confirm 7.1
CS(=O)(=O)c1ccc2nc(NC(=O)c3ccc(S(=O)(=O)NCC4CCCO4)cc3)sc2c1 (stereo unspecified)	MsrA inhibitor 5.0 | MsrA inh confirm inactive
O=C(CSc1nnc(CN2CCOCC2)n1-c1ccc(Cl)cc1)N1CCc2ccccc21	none
CCOC(=O)c1cc2ccc3ccccc3c2oc1=O	MsrA inhibitor 15.1 | MsrA inh confirm 10.3
Cc1oc2c(C)c3oc(=O)c(CC(=O)N[C@@H](CCCNC(N)=O)C(=O)O)c(C)c3cc2c1C	MsrA inhibitor 4.9 | MsrA inh confirm inactive
COc1ccccc1N1CC(C(=O)OCC(=O)Nc2cc(C)on2)CC1=O (stereo unspecified)	none
CCCNC(=O)COC(=O)/C=C/c1ccc(C)o1	MsrA inhibitor 5.8 | MsrA inh confirm 5.5
CCC(C)/C(C)=N/Nc1ccc(S(N)(=O)=O)cc1[N+](=O)[O-] (stereo unspecified)	MsrA inhibitor 7.7 | MsrA inh confirm inactive
O=C1C(C=NCCCn2ccnc2)=C(O)c2ccccc21	MsrA inhibitor 4.7 | MsrA inh confirm inactive
NC(N)=NC1=NC(=O)/C(=C/c2ccccc2-n2cccn2)S1	MsrA inhibitor 5.3 | MsrA inh confirm inactive
Cn1cccc1/C=N/NC(N)=S	MsrA inhibitor 7.4 | MsrA inh confirm inactive
COc1ccccc1NS(=O)(=O)c1ccc(N/N=C(\C)C(C)C)c([N+](=O)[O-])c1	MsrA inhibitor 9.2 (no result: MsrA act, MC4R barr agon, MC4R antag cAMP) | MsrA inh confirm inactive
Cc1sc(NC(=O)c2cccc(N3C(=O)CCC3=O)c2)nc1-c1ccccc1	none
Cc1ccc(OCC(=O)N/N=C\c2ccc(-c3cccc(C(=O)O)c3)o2)c(C)c1	MsrA inhibitor 5.3 | MsrA inh confirm inactive
O=c1[nH]ncc(N/N=C\c2cccs2)c1Cl	MsrA inhibitor 9.1 | MsrA inh confirm 6.2
CC(NC(=O)C(=S)N1CCN(C)CC1)c1ccccc1 (stereo unspecified)	none

Source: PubChem
